Screens: PubChem, several laboratories
Shown are actives, neighbours in structure and some others; about 2.6% of the full set was active somewhere.
Rce1 inhib: blocks yeast Ras-converting enzyme; calls only; Q03530; yeast membranes, quenched prenylated peptide cleavage fluorescence; AID 2563; hit rate 0.27% among 290,000;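 active = fall in fluorescence gain of 50% or more versus controls, with final raw signal at or below 3038400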
GRK2 inh: human GRK2 inhibition via aptamer displacement. P25098. bead flow cytometry, FAM-aptamer displacement from GRK2. inhibition of aptamer binding, % at 10 µM. hit rate 0.59% among 330,000;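 active = inhibition of aptamer binding above 40%, roughly 3 SD of noise, on plates passing a quality check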;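 note: median bead fluorescence of bound FAM aptamer so fluorescent compounds give negative values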
SKN-1 inh: C. elegans SKN-1 inhibition; C. elegans VP596 Pgst-4::GFP/RFP ratio, acrylamide-induced, 24 h; inhibition, % at 21.8 µM; hit rate 0.49% among 360,000;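 active = interference check ratio from 0.5 to 1.5 plus GFP to RFP signal ratio inhibition reaching or exceeding a fixed threshold, cut at about 30% in these data, passing the limit was not always enough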
T cell modulator: modulates CD8 T cell binding to vesicles; 2C CD8+ T cell-vesicle binding, flow cytometry; hits give low values; response (vesicle binding), % at 7 µM; hit rate 0.068% among 330,000; AID 2052;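 active = response, share of CD8 T cells binding vesicles, and their 90th percentile fluorescence all below set limits, cut at about 80% in these data, passing the limit was not always enough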;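 note: values below 100% mean blocked vesicle binding to the CD8+ T cells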
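Test system: purified 2C TCR transgenic mouse naive CD8+ T cells. Probe or stimulus: QL9-peptide-loaded Drosophila micro-vesicles bearing Ld, ICAM-1 and B7-1. Incubation: binding step 1.5 h, 37 °C, antibody labelling 20 min, ice. Measured by: flow cytometry of vesicle-bound cells.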
Rin1-Abl PPI inh: human Rin1-Abl interaction inhibition; P00519+Q13671; TR-FRET Rin1/Abl binding, biochemical; inhibition, % at 7.35 µM; hit rate 0.4% among 360,000; in the data active = inhibition above about 5%, passing the limit was not always enough
Myeloid diff MLP: compounds promoting myeloid differentiation; hit rate 1% among 360,000; AID 624256; ER-HoxA9 myeloid progenitors, lysozyme-GFP differentiation, flow cytometry; calls only at 10 µM;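 active = normalized GFP-positive differentiation at or above the plate's own cutoff, the solvent-only control mean plus 3 SD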;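 note: cells exposed to compound for four days before flow analysis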
GRK2 inh confirm: confirmation of human GRK2 inhibitors displacing RNA aptamer. hit rate 4% among 2,000. aptamer displacement, % at 10 µM. bead-bound GRK2, FAM-aptamer displacement, flow cytometry. shares compounds with GRK2 inh. AID 504451;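 active = aptamer displacement above 40%, near three times the noise of non-fluorescent compounds, on plates passing quality checks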;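 note: negative values mostly reflect intrinsic compound fluorescence rather than true enhancement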
Aptamer quench: fluorescent aptamer quenching in GRK2 counter-screen dose response; shares compounds with GRK2 inh; Fluorescent RNA aptamer beads, flow cytometry; hits give high values; fluorescence change (kMESF span), kMESF (test concentration not listed); 110 tested, under 10 active; AID 504521;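 active = compounds whose bead fluorescence drops by more than 37 kMESF across the dose range, marking them as dye quenchers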
FAM quench CP1: aptamer fluorescence quenching in GRK2 counter-screen | fluorescence response (% of DMSO), % at 10 µM | shares compounds with GRK2 inh | Carboxyfluorescein RNA aptamer on beads, flow cytometry quenching; hits give low values | AID 504580 | 2,000 tested, under 10 active;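 active = compounds that quench the bead-bound fluorescent RNA probe, cutting fluorescence to under half of the solvent control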;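 note: counterscreen run without GRK2 so only probe quenching by compound is measured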
GRK2 confirm 2: human GRK2 inhibition confirmation, cherry pick 2; inhibition of aptamer binding, % at 10 µM; 360 tested, under 10 active; bead-bound GRK2, FAM-aptamer displacement, flow cytometry; shares compounds with GRK2 inh;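 active = inhibition of aptamer binding above 40%, about triple the noise seen with nonglowing compounds, on plates passing quality control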;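 note: negative values mostly come from compounds that fluoresce themselves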
FAM quench CP2: counter-screen for GRK2 binding hits: quenchers of fluorescent RNA aptamer. shares compounds with GRK2 inh. carboxyfluorescein RNA aptamer beads, flow cytometry quenching; hits give low values. fluorescence response vs DMSO, % at 10 µM. 360 tested, under 10 active. AID 588494;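 active = response vs DMSO under 50%, meaning signal dropped by over half, treated as fluorescence quencher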;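 note: labelled aptamer on streptavidin beads without GRK2 as a quench counter-screen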
Each line names hits and unclear results; the compound was inactive in the other large screens (follow-up assays come after a bar, where shown).

Cc1cccc2cc(C#N)c(SCC(=O)N3CC(=O)Nc4ccccc43)nc12	GRK2 inh 57.0, Myeloid diff MLP inconclusive | GRK2 inh confirm inactive | FAM quench CP1 inactive
CC(C)(Oc1ccc(Cl)cc1)C(=O)NCc1n[nH]c(=O)c2ccccc12	none
CCn1c(CNC(=O)c2ccco2)nnc1SCC(=O)c1ccc(F)cc1	none
Cc1ccc[n+](CC(=O)c2ccccc2)c1	none (no result: SKN-1 inh, Rin1-Abl PPI inh, Myeloid diff MLP)
COc1ccc(Cc2nc3ccc(C(=O)N(C)Cc4nccn4C)cc3o2)cc1	none (no result: Rce1 inhib, GRK2 inh, T cell modulator)
O=C(O)c1ccc(CNS(=O)(=O)c2ccc(Oc3ccccc3Cl)cc2)cc1	none
COc1ccccc1S(=O)(=O)n1cc(Cc2ccccc2)c(N)n1	GRK2 inh 74 | GRK2 inh confirm inactive | FAM quench CP1 inactive
CN(C)S(=O)(=O)c1ccc(Nc2nc(C3CC3)nc3c2nnn3Cc2ccccc2Cl)cc1	GRK2 inh 77, Myeloid diff MLP inconclusive | GRK2 confirm 2 inactive | FAM quench CP2 inconclusive
CCOC(=O)C(C)Sc1nc2c(c(=O)[nH]c(=O)n2C)n1C/C=C(/C)Cl (centres undefined)	GRK2 inh 58 | GRK2 inh confirm 58 | Aptamer quench inactive | FAM quench CP1 inactive
CC(Nc1nc(-c2ccc(F)cc2)cs1)c1nc2cc(Cl)c(N3CCCCC3)cc2n1CCOCCO (centres undefined)	none | GRK2 inh confirm inactive | FAM quench CP1 inactive
CCOC(=O)C1=C(C)NC(=O)NC1c1ccc(NC(C)=O)cc1 (centres undefined)	none
COc1ccc(S(=O)(=O)NC(=O)C2(C)CCN2C(=O)CC2CCCCC2)cc1OC (centres undefined)	none (no result: Rce1 inhib, GRK2 inh, T cell modulator)
O=c1cc(-c2ccc(O)c(O)c2)oc2cc(O)cc(O)c12	none
COC(=O)c1[nH]nc(-c2ccccc2)c1-c1ccccc1	none
O=C(C1CCCO1)N1CCN(C(=S)Nc2cc(F)cc(F)c2)CC1 (centres undefined)	none
C/C(Cc1ccccc1)=N\NC(=O)CNC(=O)c1ccccc1F	none
CCCCn1c(N)c(N(CC(C)C)C(=O)c2ccco2)c(=O)[nH]c1=O	none
C[n+]1cccc(/C=N/NC(=O)CC23CC4CC(CC(C4)C2)C3)c1	none
CCOC(=O)c1[nH]ncc1CN1CCC(Cc2cccc(OC)c2)(C(=O)OCC)CC1	none
COc1ccc(C2CC(c3cccs3)=NN2C(=O)c2ccc(Br)o2)cc1 (centres undefined)	GRK2 inh 86.0 | GRK2 confirm 2 inactive | FAM quench CP2 inactive
COc1cc2c(cc1OC)/C(=C/C#N)NC(C)(C)C2	none
Cc1cccnc1NC(=O)c1csnn1	none
O=C1c2cccnc2C(=O)N1Cc1ccc(S(=O)(=O)N2CCOc3ccc(Cl)cc32)cc1	none
Cc1cc(Cl)ccc1N(CC(=O)NCc1ccc2c(c1)OCO2)S(C)(=O)=O	GRK2 inh 100.0 (no result: Rce1 inhib) | GRK2 inh confirm inactive | FAM quench CP1 inactive
CNC(=O)c1ccsc1NC(=O)CS(=O)(=O)c1ccccc1	none | GRK2 confirm 2 inactive | FAM quench CP2 inactive
